Reference: ChEMBL document CHEMBL1138089, “Cell permeation of a Trypanosoma brucei aldolase inhibitor: evaluation of different enzyme-labile phosphate protecting groups” (Bioorg Med Chem Lett, 2006)

Assays:
Plasmodium falciparum = experiment: Inhibitory activity against Plasmodium falciparum; type: functional, organism-based
Trypanosoma brucei = experiment: Inhibitory activity against Trypanosoma brucei; type: functional, organism-based
Summary of the method: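 Parasites cultured free in serum-containing medium without macrophages; prodrugs tested in vitro against the cultures.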

Trypanosoma cruzi = experiment: Inhibitory activity against Trypanosoma cruzi; type: functional, organism-based
Summary of the method: (§1)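 Parasites grown inside host macrophages in serum-containing medium, so compounds must cross the macrophage and parasite membranes; tested in vitro.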

Leishmania infantum = experiment: Inhibitory activity against Leishmania […]; type: functional, organism-based; summary of the method: as §1
MRC5 = experiment: Cytotoxicity against human MRC5 cells; type: functional, cell-based

| Compound | IC50 (Plasmodium falciparum) [µM] | IC50 (Trypanosoma brucei) [µM] | IC50 (Trypanosoma cruzi) [µM] | IC50 (Leishmania infantum) [µM] | IC50 (MRC5) [µM] |
| --- | --- | --- | --- | --- | --- |
| CC(C)(C)C(=O)SCCOP(=O)(OCCSC(=O)C(C)(C)C)Oc1ccc(O)c(C=O)c1 | 12 | 16 | 15 | 25 | 6 |
| CC(=O)OCCSSCCOP(=O)(OCCSSCCOC(C)=O)Oc1ccc(O)c(C=O)c1 | > 50 | > 50 | > 50 | > 50 | > 50 |
| CC(C)(C)C(=O)OCOP(=O)(OCOC(=O)C(C)(C)C)Oc1ccc(O)c(C=O)c1 | > 50 | 20 | > 50 | > 50 | > 50 |
| CC(=O)Oc1ccccc1CCC(=O)OCOP(=O)(OCOC(=O)CCc1ccccc1OC(C)=O)Oc1ccc(O)c(C=O)c1 | > 50 | > 50 | > 50 | > 50 | > 50 |
| O=Cc1cc(OP(=O)(O)O)ccc1O | > 50 | > 50 | > 50 | > 50 | > 50 |
